A word on the inhibition: it is how much of the control response was suppressed.

We go through 16 molecules from paper PMC9996623 (ACS Omega, 2023).

The target of one test is HIV-1 integrase (Human immunodeficiency virus type 1 group M subtype B, UniProt P04585). Kind of test: HIV-1 integrase strand transfer. The test is classed as biochemical. To be noted: for inhibition at 10 µM: read-out: %ST inhibition (percentage inhibition of strand transfer activity of integrase enzyme), 10 μM dose, WT (wild-type) integrase; for fold increase in %ST inhibition compared to 10a: versus 10a.

The test system of the next test is TZM-bl cells. Nature of the test: MTT cytotoxicity assay on TZM-bl cells. To be noted: IC50 values at 48 h, 3.125 to 200 μM. The test is classed as cell-based. The procedure, abridged: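 Medium with compound removed; MTT reagent (5 mg/mL) added for 4 h; formazan dissolved in DMSO with shaking; absorbance read at 570 nm against a 630 nm reference. Percent viability plotted versus concentration.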

As to `Cn1cc(-c2ccccc2)c2ccc(Cl)nc21` [10a, 6-Chloro-1-methyl-3-phenyl-1H-pyrrolo[2,3-b]pyridine], at HIV-1 integrase, the inhibition at 10 µM was 14%. For `Cc1ccc(-c2cn(C)c3nc(Cl)ccc23)cc1` [10b, 6-Chloro-1-methyl-3-(p-tolyl)-1H-pyrrolo[2,3-b]pyridine], the “fold increase in %ST inhibition compared to 10a” value on HIV-1 integrase (10 μM dose) is around 3 fold. Moreover, the inhibition at 10 µM on HIV-1 integrase came to 41%. Take `Cc1cccc(-c2cn(C)c3nc(Cl)ccc23)c1` [10c, 6-Chloro-1-methyl-3-(m-tolyl)-1H-pyrrolo[2,3-b]pyridine]: at HIV-1 integrase, the inhibition at 10 µM came out at 19.4%.

As for `COc1ccc(-c2cn(C)c3nc(Cl)ccc23)cc1` [10d, 6-Chloro-3-(4-methoxyphenyl)-1-methyl-1H-pyrrolo[2,3-b]pyridine], the inhibition at 10 µM at HIV-1 integrase is 56%. Consider `Cn1cc(-c2ccc(F)cc2)c2ccc(Cl)nc21` [10e, 6-Chloro-3-(4-fluorophenyl)-1-methyl-1H-pyrrolo[2,3-b]pyridine], for which, at HIV-1 integrase, the inhibition at 10 µM turned out to be 38.3%. Consider `Cn1cc(-c2cc(C(F)(F)F)cc(C(F)(F)F)c2)c2ccc(Cl)nc21` [10f, 3-(3,5-Bis(trifluoromethyl)phenyl)-6-chloro-1-methyl-1H-pyrrolo[2,3-b]pyridine], for which the inhibition at 10 µM at HIV-1 integrase was determined as 48.3%. Take `Cn1cc(-c2ccc3c(c2)OCO3)c2ccc(Cl)nc21` [10h, 3-(Benzo[d][1,3]dioxol-5-yl)-6-chloro-1-methyl-1H-pyrrolo[2,3-b]pyridine]: the inhibition at 10 µM on HIV-1 integrase stood at 54%. Take `COc1ccc(-c2ccc3c(-c4ccccc4)cn(C)c3n2)cc1` [11a, 6-(4-Methoxyphenyl)-1-methyl-3-phenyl-1H-pyrrolo[2,3-b]pyridine]: the “fold increase in %ST inhibition compared to 10a” value on HIV-1 integrase (10 μM dose) is listed as around 2 fold. The inhibition at 10 µM at HIV-1 integrase worked out at 39.3%.

Regarding `Cc1ccc(-c2ccc3c(-c4ccccc4)cn(C)c3n2)cc1` [11b, 1-Methyl-3-phenyl-6-(p-tolyl)-1H-pyrrolo[2,3-b]pyridine], the inhibition at 10 µM at HIV-1 integrase turned out to be 51.7%. On to `Cn1cc(-c2ccccc2)c2ccc(-c3cc(C(F)(F)F)cc(C(F)(F)F)c3)nc21` [11c, 6-(3,5-Bis(trifluoromethyl)phenyl)-1-methyl-3-phenyl-1H-pyrrolo[2,3-b]pyridine], for which the inhibition at 10 µM on HIV-1 integrase is 36.4%. Consider `COc1ccc(-c2ccc3c(-c4ccc(F)cc4F)cn(C)c3n2)cc1` [11d, 3-(2,4-Difluorophenyl)-6-(4-methoxyphenyl)-1-methyl-1H-pyrrolo[2,3-b]pyridine], for which, at HIV-1 integrase, the inhibition at 10 µM came to 72%. As for `Cn1cc(-c2ccccc2)c2ccc(-c3ccsc3)nc21` [11e, 1-Methyl-3-phenyl-6-(thiophen-3-yl)-1H-pyrrolo[2,3-b]pyridine], on HIV-1 integrase, the inhibition at 10 µM came out at 41.6%. On to `Cn1cc(-c2ccc3c(c2)OCO3)c2ccc(-c3ccncc3)nc21` [11f, 3-(Benzo[d][1,3]dioxol-5-yl)-1-methyl-6-(pyridin-4-yl)-1H-pyrrolo[2,3-b]pyridine], for which the “fold increase in %ST inhibition comparing 10h and 11f” value at HIV-1 integrase (10 μM dose, versus 10h) is around 1.3 fold. Besides, the inhibition at 10 µM at HIV-1 integrase was 71%. Also, the “IC50 in TZM-bl” value in the test with TZM-bl cells was “minimal cytotoxicity”.

On to `COc1ccc(Cn2cc(-c3ccsc3)c3ccc(-c4ccncc4)nc32)cc1` [12a, 1-(4-Methoxybenzyl)-6-(pyridin-4-yl)-3-(thiophen-3-yl)-1H-pyrrolo[2,3-b]pyridine], for which the inhibition at 10 µM on HIV-1 integrase amounted to 15.9%. Consider `COc1ccc(Cn2cc(-c3ccc4c(c3)OCO4)c3ccc(-c4ccc5ccccc5c4)nc32)cc1` [12b, 3-(Benzo[d][1,3]dioxol-5-yl)-1-(4-methoxybenzyl)-6-(naphthalen-2-yl)-1H-pyrrolo[2,3-b]pyridine], for which the inhibition at 10 µM on HIV-1 integrase is 24.1%. Turning to `Cc1nnc(C(=O)NC(C)(C)c2nc(C(=O)NCc3ccc(F)cc3)c(O)c(=O)n2C)o1` [RAL, Raltegravir, reference compound], the inhibition at 10 µM at HIV-1 integrase stood at 82%.
